IDH1 mut inh: inhibitors of human IDH1 R132H; AID 624101; inhibition, % at 10 µM; 70,000 compounds, 0.18% hits; IDH1 R132H reductase, diaphorase/resazurin fluorescence, 60 min; O75874; in the data active = inhibition above about 34%; inconclusive = no clear call, values can overlap the other calls; inactive = below about 11%
Target sequence (O75874 whole entry R132H): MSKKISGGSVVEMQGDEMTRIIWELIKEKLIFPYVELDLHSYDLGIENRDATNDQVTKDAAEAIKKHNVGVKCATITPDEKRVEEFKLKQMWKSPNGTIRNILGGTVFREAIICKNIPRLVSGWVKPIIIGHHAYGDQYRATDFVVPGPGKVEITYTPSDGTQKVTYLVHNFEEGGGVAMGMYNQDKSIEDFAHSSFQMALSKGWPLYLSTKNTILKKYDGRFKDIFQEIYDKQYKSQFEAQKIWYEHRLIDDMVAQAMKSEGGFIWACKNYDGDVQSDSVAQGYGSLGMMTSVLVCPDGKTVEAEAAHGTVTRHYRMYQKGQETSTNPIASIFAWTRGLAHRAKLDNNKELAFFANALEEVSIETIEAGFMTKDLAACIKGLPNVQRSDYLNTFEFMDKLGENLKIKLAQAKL
T cruzi growth-1: inhibitors of T. cruzi proliferation | 77,000 compounds, 5.9% hits | inhibition, % at 8.34 µM | T. cruzi beta-gal in NIH3T3, GalScreen luminescence, 90 h | AID 624255;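 active = mean inhibition above about 93%, with at least 55% of replicates each passing it, limit read from the data, passing the limit was not always enough; inconclusive = only one of those two conditions holds; inactive = neither condition holds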
GASC1 inh: KDM4C (human) demethylase inhibition; Q9H3R0; AID 720574; inhibition, % at 12.5 µM; 96,000 compounds, 0.15% hits; GST-KDM4C 2-372, H3K9me3 peptide, LANCE TR-FRET;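 active = mean replicate inhibition above about 25%, with at least 55% of replicates also reaching it, limit read from the data, passing the limit was not always enough; inconclusive = only one of those two conditions met; inactive = neither condition met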
Target sequence (Q9H3R0 2-372 limits assumed): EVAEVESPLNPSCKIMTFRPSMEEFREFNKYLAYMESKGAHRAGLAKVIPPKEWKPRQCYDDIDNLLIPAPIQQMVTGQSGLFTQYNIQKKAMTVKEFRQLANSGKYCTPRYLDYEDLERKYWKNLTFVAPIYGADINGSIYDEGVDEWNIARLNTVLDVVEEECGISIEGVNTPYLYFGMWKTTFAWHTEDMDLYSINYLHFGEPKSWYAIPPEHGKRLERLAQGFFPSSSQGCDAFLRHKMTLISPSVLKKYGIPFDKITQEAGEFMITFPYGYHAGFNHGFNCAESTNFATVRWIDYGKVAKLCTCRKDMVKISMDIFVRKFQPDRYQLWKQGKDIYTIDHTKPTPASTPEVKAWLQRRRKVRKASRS
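material = GST-tagged GASC-1 (JMJD2C) catalytic fragment, aa 2-372 | amount = enzyme final amount 10 nM | medium = HEPES buffer, pH 7.5, plus ascorbate | also added = H3K9me3 peptide substrate, Fe(II), 2-oxoglutarate | dosing = single dose | times = 30 min demethylation and 1 h detection at room temperature | detection = LANCE TR-FRET | read-out basis = Fall in 671/618 emission ratio as inhibition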
Pf Dd2 growth: inhibitors of Plasmodium falciparum Dd2 growth; P. falciparum Dd2 growth, SYBR Green, 72 h; stronger effect = lower value; 94,000 compounds, 2.3% hits; activity change, % at 10 µM; in the data active = activity change below about -80%; inconclusive = no clear call, values can overlap the other calls
T cruzi growth-2: blocks T. cruzi growth in NIH3T3 host cells; shares compounds with T cruzi growth-1; T. cruzi beta-gal in NIH3T3, GalScreen luminescence, 90 h; 5,600 compounds, 72% hits; AID 651739; inhibition, % at 8.35 µM;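 active = mean replicate inhibition above about 95% and at least 55% of replicates individually reaching it, limit read from the data; inconclusive = only one of the two criteria is met; inactive = neither criterion is met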
T cruzi growth-3: inhibitors of T. cruzi proliferation; shares compounds with T cruzi growth-1; T. cruzi beta-gal in NIH3T3, GalScreen luminescence, 90 h; inhibition, % at 2.09 µM; 5,600 compounds, 21% hits;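 active = mean inhibition above about 95%, with at least 55% of replicates also reaching it, limit read from the data; inconclusive = meets just one of the two conditions; inactive = meets neither condition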
NIH3T3 tox: NIH/3T3 (mouse) viability loss; shares compounds with T cruzi growth-1; NIH/3T3 viability, CellTiter-Glo ATP luminescence, 90 h; cytotoxicity (signal decrease), % at 8.35 µM; 5,600 compounds, 14% hits;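 active = mean signal decrease across replicates above about 35% based on untreated-well scatter, with enough replicates individually passing, limit read from the data; inconclusive = no rule stated though some were filed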
NIH3T3 tox 2: NIH/3T3 (mouse) viability loss | shares compounds with T cruzi growth-1 | NIH/3T3 viability, CellTiter-Glo ATP luminescence, 90 h | inhibition, % at 24.9 µM | 5,600 compounds, 56% hits | AID 651744;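 active = mean loss of cell viability signal at or above a set limit, and enough replicates individually reaching it; inconclusive = meets only the mean limit or only the replicate share; inactive = meets neither condition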
Each line names hits and unclear results; the compound was inactive in the other large screens (follow-up assays come after a bar, where shown); ! = not confirmed by another sample. A selection: hits, their analogues and other compounds. The true share with any hit is near 5.9%.

CS(=O)(=O)N1CCCCN2[C@@H](CO)[C@H](c3ccc(C4=CCCC4)cc3)[C@@H]2C1	T cruzi growth-1 inconclusive (no result: IDH1 mut inh) | T cruzi growth-2 inactive | T cruzi growth-3 inactive | NIH3T3 tox inactive | NIH3T3 tox 2 inactive
C[C@@H]1CN([C@@H](C)CO)C(=O)c2cc(NC(=O)NC3CCCCC3)ccc2O[C@@H](C)CCCCO[C@H]1CN(C)S(=O)(=O)c1ccc(F)cc1	T cruzi growth-1 inconclusive | T cruzi growth-2 inactive | T cruzi growth-3 inactive | NIH3T3 tox inactive | NIH3T3 tox 2 inactive
C[C@@H]1CCCCO[C@H](CN(C)S(=O)(=O)c2ccc(F)cc2)[C@H](C)CN([C@@H](C)CO)C(=O)c2cc(NC(=O)Nc3ccc(F)cc3)ccc2O1	T cruzi growth-1 inconclusive (no result: IDH1 mut inh) | T cruzi growth-2 100 | T cruzi growth-3 inactive | NIH3T3 tox inactive | NIH3T3 tox 2 inactive
CCCC#Cc1ccc2c(c1)O[C@H](CN(C)Cc1ccccn1)[C@@H](C)CN([C@H](C)CO)S2(=O)=O	T cruzi growth-1 103.9 (no result: Pf Dd2 growth) | T cruzi growth-2 107.5 | T cruzi growth-3 inactive | NIH3T3 tox 40.5 | NIH3T3 tox 2 68.5
CCCNC(=O)Nc1ccc2c(c1)OC[C@H](C)N(C(C)=O)C[C@H](C)[C@@H](OC)CN(C)C2=O	none (no result: IDH1 mut inh, T cruzi growth-1)
CN1C(=O)c2cc(NC(=O)c3ccc(C(F)(F)F)cc3)ccc2OC[C@H]2O[C@H](CC(=O)NC3Cc4ccccc4C3)CC[C@H]21	none (no result: IDH1 mut inh)
C[C@@H]1CN([C@@H](C)CO)C(=O)c2cc(N(C)C)ccc2O[C@@H](C)CCCCO[C@H]1CN(C)Cc1ccccc1	T cruzi growth-1 99.3 | T cruzi growth-2 100.5 | T cruzi growth-3 inactive | NIH3T3 tox inactive | NIH3T3 tox 2 inactive
COCC(=O)Nc1ccc2c(c1)[C@@H]1C[C@H](CC(=O)NCc3ccncc3)O[C@H](CO)[C@@H]1O2	none
Cc1ccc(-c2ccc([C@H]3[C@H](CO)N4CCCCN(C(=O)c5ccc(F)cc5)C[C@@H]34)cc2)cc1	T cruzi growth-1 103.2 (no result: IDH1 mut inh) | T cruzi growth-2 inconclusive | T cruzi growth-3 inactive | NIH3T3 tox inactive | NIH3T3 tox 2 106.4
Cc1ccc(S(=O)(=O)N(C)C[C@@H]2OCCCC[C@H](C)Oc3ccc(NC(=O)Nc4ccc(F)cc4)cc3C(=O)N([C@@H](C)CO)C[C@H]2C)cc1	T cruzi growth-1 106.4, Pf Dd2 growth inconclusive | T cruzi growth-2 102.0 | T cruzi growth-3 inactive | NIH3T3 tox inactive | NIH3T3 tox 2 inactive
C[C@@H]1CN([C@H](C)CO)C(=O)Cc2cc(N(C)C)ccc2O[C@H]1CN(C)Cc1ccc(C(F)(F)F)cc1	T cruzi growth-1 108 | T cruzi growth-2 inactive | T cruzi growth-3 inactive | NIH3T3 tox inactive | NIH3T3 tox 2 inactive
COC(=O)c1ccc(-n2c(CCC(=O)O)ccc2-c2ccc(OC)cc2)cc1	none (no result: T cruzi growth-1, GASC1 inh, Pf Dd2 growth)
C/C=C/c1cnc2c(c1)C(=O)N([C@H](C)CO)C[C@H](C)[C@@H](CN(C)C(=O)Nc1ccccc1F)O2	none
CCCNC(=O)C[C@@H]1CC[C@@H]2[C@H](COc3ccc(NC(=O)Cc4ccccc4)cc3C(=O)N2C)O1	none (no result: IDH1 mut inh)
OC[C@H]1[C@H](c2ccc(C#CC3(O)CCCC3)cc2)[C@@H]2CN(Cc3cccnc3)CCCCN12	T cruzi growth-1 108.0 (no result: IDH1 mut inh) | T cruzi growth-2 98.2 | T cruzi growth-3 inactive | NIH3T3 tox inactive | NIH3T3 tox 2 inactive
C[C@@H]1CN([C@@H](C)CO)C(=O)c2cccc(NC(=O)C3CCCCC3)c2O[C@@H]1CN(C)S(=O)(=O)c1ccc(Cl)cc1	none
O=C(C[C@H]1C[C@@H]2c3cc(NC(=O)c4cccnc4)ccc3O[C@@H]2[C@H](CO)O1)NCc1cccnc1	T cruzi growth-1 97.8 | T cruzi growth-2 inactive | T cruzi growth-3 inactive | NIH3T3 tox inactive | NIH3T3 tox 2 inactive
NNC(=O)Cc1cc(Br)sc1Br	none (no result: T cruzi growth-1, GASC1 inh, Pf Dd2 growth)
C[C@@H]1CCCCO[C@@H](CN(C)C(=O)Cc2ccccc2)[C@H](C)CN([C@H](C)CO)C(=O)c2cc(NS(C)(=O)=O)ccc2O1	none
O=C1N[C@@H](c2ccccc2)COCc2cn(nn2)CC[C@H]1Cc1ccc(Cl)cc1	none (no result: IDH1 mut inh, T cruzi growth-1, Pf Dd2 growth)
C[C@@H]1CN([C@H](C)CO)C(=O)c2cc(C3=CCCC3)cnc2O[C@H]1CN(C)C(=O)Nc1ccc(F)cc1	none (no result: IDH1 mut inh)
Cc1ccc(S(=O)(=O)N(C)C[C@H]2OCc3ccccc3-c3ccccc3C(=O)N([C@@H](C)CO)C[C@H]2C)cc1	none
O=S(=O)(c1ccccc1F)N1CCCCN2[C@H](CO)[C@H](c3ccc(-c4cccnc4)cc3)[C@H]2C1	T cruzi growth-1 inconclusive (no result: IDH1 mut inh) | T cruzi growth-2 inactive | T cruzi growth-3 inactive | NIH3T3 tox inactive | NIH3T3 tox 2 inconclusive
Cc1noc(C)c1S(=O)(=O)N(C)C[C@H]1OCCCC[C@H](C)Oc2ccc(NC(=O)Nc3ccc4c(c3)OCO4)cc2C(=O)N([C@@H](C)CO)C[C@@H]1C	T cruzi growth-1 inconclusive | T cruzi growth-2 106 | T cruzi growth-3 inactive | NIH3T3 tox inactive | NIH3T3 tox 2 inactive
C[C@@H]1CCCCO[C@H](CN(C)Cc2ccncc2)[C@@H](C)CN([C@H](C)CO)C(=O)c2cc(N(C)C)ccc2O1	T cruzi growth-1 108! | T cruzi growth-2 inactive | T cruzi growth-3 inactive | NIH3T3 tox inactive | NIH3T3 tox 2 inactive
C[C@@H]1CN([C@H](C)CO)C(=O)c2cc(-c3cccc(F)c3)cnc2O[C@H]1CN(C)Cc1cccnc1	none
Cc1ccc(-c2ccc([C@H]3[C@@H](CO)N4CCCCN(C(=O)c5ccc(F)cc5)C[C@@H]34)cc2)cc1	T cruzi growth-1 113.3 (no result: IDH1 mut inh) | T cruzi growth-2 108.5 | T cruzi growth-3 inactive | NIH3T3 tox inactive | NIH3T3 tox 2 104.8
Cc1noc(C)c1NC(=O)N[C@@H]1CC[C@H](CC(=O)Nc2ccc(-c3ccccc3)cc2)O[C@H]1CO	none
COCC#Cc1ccc([C@H]2[C@@H](CO)N3CCCCN(Cc4ccncc4)C[C@H]23)cc1	T cruzi growth-1 108 (no result: IDH1 mut inh) | T cruzi growth-2 106 | T cruzi growth-3 inactive | NIH3T3 tox inactive | NIH3T3 tox 2 inactive
C[C@H](CO)N1C[C@H](C)[C@H](CN(C)S(=O)(=O)c2ccc(F)cc2)OCCCC[C@H](C)Oc2ccc(NC(=O)Cc3ccccc3)cc2C1=O	none
C[C@@H]1CCCCO[C@H](CN(C)C(=O)CCC(F)(F)F)[C@H](C)CN([C@H](C)CO)C(=O)c2cc(N(C)C)ccc2O1	none (no result: Pf Dd2 growth)
C[C@@H]1CCCCO[C@H](CN(C)Cc2ccc3c(c2)OCO3)[C@@H](C)CN([C@@H](C)CO)C(=O)c2cc(NS(=O)(=O)c3ccc(Cl)cc3)ccc2O1	T cruzi growth-1 inconclusive (no result: IDH1 mut inh) | T cruzi growth-2 95.1 | T cruzi growth-3 108.5 | NIH3T3 tox inconclusive | NIH3T3 tox 2 103.2
C[C@@H]1CCCCO[C@@H](CN(C)C(=O)Nc2ccc(C(F)(F)F)cc2)[C@H](C)CN([C@H](C)CO)C(=O)c2cc(NS(=O)(=O)c3ccccc3)ccc2O1	none
